Results of several laboratories.
Compare with care: the assays were run in different laboratories.

`CC1=C(C#N)[C@@H](c2ccc(C#N)cc2C(F)(F)F)NC(=O)N1c1cccc(C(F)(F)F)c1` gave a chromatographic logD of 3.2 (HPLC; pH 7.5).
The chromatographic logD of `CCOC(=O)C1=C(C)N/C(=C/c2cc(C)n(-c3ccc(CN4CCCCC4)cc3)c2C)C1=O` is reported as 2.7 (HPLC; pH 7.4).
`CC(C)(C)C1=CC(=NNc2ccc([N+](=O)[O-])cc2[N+](=O)[O-])C=C(C(C)(C)C)C1=O` has a chromatographic logD of > 5.3 (HPLC; pH 7.4).
The chromatographic logD of `Cn1c(-c2nc3cc(C(=O)N4CCCC(N)C4)ccc3n2C)cc2ccccc21` (stereo not drawn) is reported as 2.8 (HPLC; pH 7.4).
For `COc1cc(Cl)c(C(=O)N[C@@H](CN[C@H]2CC[C@@H](N)CC2)Cc2ccc(C#N)cc2)cc1-c1ccc(CN[C@H](C)c2ccc(C)cc2)o1`, the chromatographic logD was 2.9 (HPLC; pH 7.5).
For `CC1=C(C(=O)O)C(=O)/C(=C\c2cc(C)n(-c3ccccc3C(F)(F)F)c2C)N1`, the chromatographic logD was 3.2 (HPLC; pH 7.4).
`N#CC(c1ccc(CNc2cccc3c2CN(C2CCC(=O)NC2=O)C3=O)cc1)N1CCOCC1` (stereo not drawn) has a chromatographic logD of 2 (HPLC; pH 7.4).
`C[C@H](C(=O)N1Cc2c(-c3ccc(C(=O)N4CCCc5ccccc54)cc3)cnn2C[C@H]1C)c1ccccc1` gave a chromatographic logD of 5.2 (HPLC; pH 7.4).
`CC1=C(C#N)[C@@H](c2ccc(C#N)cc2S(C)(=O)=O)N(C)C(=O)N1c1cccc(C(F)(F)F)c1` gave a chromatographic logD of 3 (HPLC; pH 7.5).
For `CC(=O)Nc1nc(-c2c(F)cccc2F)cs1`, the chromatographic logD was 3.7 (pH 7.4).
`CO[C@H](C(=O)N1Cc2c(-c3ccc(C(=O)N4CCCc5ccccc54)cn3)cnn2C[C@H]1C(C)C)c1cnn(C)c1` (single isomer, unassigned) gave a chromatographic logD of 3.1 (HPLC; pH 7.4).
With `CCOC(=O)C1=C(C)N/C(=C/c2cc(C)n(-c3ccc(CN(C)C)cc3)c2C)C1=O` the chromatographic logD was 2.1 (HPLC; pH 7.4).
For `CCn1c(-c2nc3ccc(C(=O)N4CCCC(N)C4)cc3n2C)cc2ccccc21` (stereo not drawn), the chromatographic logD was 3 (HPLC; pH 7.4).
`O=C(Nc1ccnc(C(F)(F)F)c1)Nc1cccc2c1OC(F)(F)O2` gave a chromatographic logD of 3.6 (HPLC; pH 7.4).
For `CCc1nnc(NC(=O)c2nc(-c3ccc(Cl)cc3)n3c2CCCCC3)s1`, the chromatographic logD was 6.8 (pH 7.4).
With `CC1=C(C(N)=O)C(=O)/C(=C\c2cc(C)n(-c3ccccc3C(F)(F)F)c2C)N1` the chromatographic logD was 2.8 (HPLC; pH 7.4).
`CO[C@H](C(=O)N1Cc2c(-c3ccc(C(=O)N4CCCc5ccccc54)cc3)cnn2C[C@H]1C(C)C)c1ccccc1` (single isomer, unassigned) gave a chromatographic logD of 5.4 (HPLC; pH 7.4).
`CCOC(=O)C1=C(C)N/C(=C/c2cc(C)n(-c3ccc(S(=O)(=O)C(F)(F)F)cc3)c2C)C1=O` has a chromatographic logD of 3.4 (HPLC; pH 7.4).
With `CO[C@H](C(=O)N1Cc2c(-c3ccc(C(=O)N4CCCc5ccccc54)cc3)cnn2C[C@H]1C(C)C)c1cnn(C)c1` (single isomer, unassigned) the chromatographic logD was 4.2 (HPLC; pH 7.4).
`Cc1oc(-c2ccccc2)nc1C(=O)NCCN1CCCCCC1=O` has a chromatographic logD of 4.5 (pH 7.4).
`CCOC(=O)C1=C(C)N/C(=C/c2cc(C)n(-c3cccnc3)c2C)C1=O` gave a chromatographic logD of 1.9 (HPLC; pH 7.4).
